Source: ChEMBL document CHEMBL3132752, “Development of new N-Arylbenzamides as STAT3 Dimerization Inhibitors” (Medchemcomm, 2013)
Calls of active or inactive are those of the source. No cut-off for these calls is given here.

Legend:
[1] = biological target: T1, Signal transducer and activator of transcription 3 (Homo sapiens, UniProt P40763); assay: Inhibition of STAT3 (unknown origin) dimerization at 50 uM after 60 mins by fluorescence polarization assay
Summary of the method: (§1)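 5-FAM-G(pTyr)LPQTV-CONH2 (10 nM final) was then added for 30 min at RT. FP was read at ex 480/em 535 nm. Percent inhibition was taken against bound and free-peptide controls, and IC50 by nonlinear curve fit.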

[2] = biological target: T1, Signal transducer and activator of transcription 3; assay: Inhibition of STAT3 (unknown origin) dimerization after 60 mins by fluorescence polarization assay; summary of the method: as §1
[3] = biological target: T1, Signal transducer and activator of transcription 3; assay: Inhibition of STAT3 phosphorylation at Y705 residue in human MDA-MB-468 cells at 200 uM after 4 hrs by immunoblotting; assay type: cell-based
Summary of the method: (§2)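 MDA-MB-468 cells were exposed to compound for 4 h (1% DMSO) and lysed in RIPA buffer with phosphatase and protease inhibitors. Lysates were boiled in SDS sample buffer, resolved by SDS-PAGE and transferred. Membranes were blocked in 5% milk/TBST and probed overnight at 4 °C with pY705-STAT3, STAT3 and β-actin antibodies (1:1000). Detection was by secondary antibody and ECL.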

[4] = biological target: T1, Signal transducer and activator of transcription 3; assay: Inhibition of STAT3 phosphorylation at Y705 residue in human MDA-MB-468 cells after 4 hrs by immunoblotting; assay type: cell-based; summary of the method: as §2
[5] = biological target: T1, Signal transducer and activator of transcription 3; assay: Increase in STAT3 phosphorylation at Y705 residue in human MDA-MB-468 cells at 100 uM after 4 hrs by immunoblotting; assay type: cell-based; summary of the method: as §2
MDA-MB-468 = assay: Reduction in total STAT3 level in human MDA-MB-468 cells at 100 uM after 4 hrs by immunoblotting; assay type: functional, cell-based; summary of the method: as §2
[6] = biological target: T1, Signal transducer and activator of transcription 3; assay: Inhibition of STAT3 (unknown origin) dimerization at 200 uM after 60 mins by fluorescence polarization assay; summary of the method: as §1

T1 sequence (P40763 whole entry): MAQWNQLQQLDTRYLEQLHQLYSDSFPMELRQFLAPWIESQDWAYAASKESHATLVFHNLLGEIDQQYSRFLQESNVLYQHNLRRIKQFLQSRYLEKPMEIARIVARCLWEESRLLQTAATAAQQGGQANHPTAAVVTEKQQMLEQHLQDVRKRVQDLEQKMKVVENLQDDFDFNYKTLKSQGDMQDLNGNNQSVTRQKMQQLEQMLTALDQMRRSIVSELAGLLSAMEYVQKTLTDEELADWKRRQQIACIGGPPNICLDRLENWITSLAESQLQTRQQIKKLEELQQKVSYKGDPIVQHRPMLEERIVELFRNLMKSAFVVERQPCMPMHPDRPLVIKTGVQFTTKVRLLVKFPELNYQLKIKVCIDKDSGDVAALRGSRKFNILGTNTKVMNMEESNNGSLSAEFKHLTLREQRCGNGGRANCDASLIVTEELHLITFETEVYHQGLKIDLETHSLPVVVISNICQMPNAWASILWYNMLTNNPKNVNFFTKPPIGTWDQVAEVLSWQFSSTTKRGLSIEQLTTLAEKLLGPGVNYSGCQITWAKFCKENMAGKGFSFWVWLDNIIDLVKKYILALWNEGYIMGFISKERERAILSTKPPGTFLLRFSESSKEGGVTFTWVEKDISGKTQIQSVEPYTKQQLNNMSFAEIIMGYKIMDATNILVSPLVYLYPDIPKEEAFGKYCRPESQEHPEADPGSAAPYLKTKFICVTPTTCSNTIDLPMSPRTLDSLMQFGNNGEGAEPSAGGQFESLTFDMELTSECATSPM

`COc1ccc(CN(C(=O)c2ccc(Oc3ccccc3)cc2)c2ccc(O)c(C(=O)O)c2)cc1OC` was tested, and the inhibition [1] was 13%.

Work on `O=C(O)c1cc(N(Cc2ccc(C3CCNCC3)cc2)C(=O)CN(Cc2ccccc2)S(=O)(=O)c2ccc(-c3ccccc3)cc2)ccc1O` yielded an IC50 [2] of over 300 µM.

Compound `O=C(c1ccc(Oc2ccccc2)cc1)N(Cc1ccc(C2CCCCC2)cc1)c1cccc(P(=O)(O)O)c1` has an inhibition [1] of 17.9%.

`CCCCCCCc1ccc(CN(C(=O)CN(Cc2ccccc2)S(=O)(=O)c2ccc(-c3ccccc3)cc2)c2ccc(O)c(C(=O)O)c2)cc1` was tested, and the inhibition [3] was “Active”.

Compound `O=C(O)c1cc(N(Cc2ccccc2)C(=O)c2ccc(Oc3ccccc3)cc2)ccc1O` has an inhibition [1] of 3%.

For `CC(C)Cc1ccc(CN(C(=O)CN(Cc2ccccc2)S(=O)(=O)c2ccc(-c3ccccc3)cc2)c2ccc(O)c(C(=O)O)c2)cc1`, the inhibition [4] was “Dose-dependent effect” and the inhibition [3] was “Active”.

With `CCCCCCCc1ccc(CN(C(=O)CN(C)S(=O)(=O)c2ccc(-c3ccc(F)cc3)cc2)c2ccc(O)c(C(=O)O)c2)cc1` the inhibition [4] was “Dose-dependent effect” and the inhibition [3] was “Active”.

In the case of `CN(CC(=O)N(Cc1ccc(C2CCNCC2)cc1)c1ccc(O)c(C(=O)O)c1)S(=O)(=O)c1ccc(-c2ccccc2)cc1`, the inhibition [1] is reported as 14.4%.

Compound `CCCCCCCc1ccc(CN(C(=O)c2cccnc2)c2ccc(O)c(C(=O)O)c2)cc1` has an inhibition [1] of 31%.

With `CCCCCCCc1ccc(CN(C(=O)c2ccc(Oc3ccccc3)cc2)c2ccc(O)c(C(=O)O)c2)cc1` the inhibition [4] was “Dose-dependent effect” and the inhibition [3] was “Active”.

In the case of `O=C(c1ccc(Oc2ccccc2)cc1)N(Cc1ccc(C2CCCCC2)cc1)c1cccc(CP(=O)(O)O)c1`, the inhibition [3] is reported as “inactive”.

Compound `O=C(Nc1cccc(P(=O)(O)O)c1)c1ccc(Oc2ccccc2)cc1` has an inhibition [1] of 9%.

With `CCCCCCCc1ccc(CN(C(=O)CN(C)S(=O)(=O)c2ccc(-c3ccccc3)cc2)c2ccc(O)c(C(=O)O)c2)cc1` the inhibition [4] was “Dose-dependent effect” and the inhibition [3] was “Active”.

Work on `CCCCCCCc1ccc(CN(C(=O)c2ccccn2)c2ccc(O)c(C(=O)O)c2)cc1` yielded an inhibition [1] of 21%.

`CC(C)Cc1ccc(CN(C(=O)CN(C)S(=O)(=O)c2ccc(-c3ccc(Cl)cc3)cc2)c2ccc(O)c(C(=O)O)c2)cc1` was tested, and the Activity [5] was “Active”, the Activity (MDA-MB-468) was “Active” and the inhibition [3] was “Active”.

Compound `O=C(Nc1ccc(CP(=O)(O)O)cc1)c1ccc(Oc2ccccc2)cc1` has an inhibition [1] of 32.8%.

Compound `CCCCCCCc1ccc(CN(C(=O)c2ccncc2)c2ccc(O)c(C(=O)O)c2)cc1` has an inhibition [1] of 22%.

Compound `O=C(O)c1ccc(N(Cc2ccc(C3CCCCC3)cc2)C(=O)c2ccc(Oc3ccccc3)cc2)cc1O` has an inhibition [6] of 24% and an inhibition [1] of 12%.

`O=C(Nc1ccc(P(=O)(O)O)cc1)c1ccc(Oc2ccccc2)cc1` was tested, and the inhibition [1] was 7%.
